Test [1] concerns CT26 (murine colon carcinoma) cell line. Nature of the test: Colorimetric MTT cytotoxicity assay, CT26. The test is classed as cell-based.
Test [2] relates to MRC-5 (human lung fibroblasts, non-cancerous). The test can be described thus: Colorimetric MTT cytotoxicity assay, MRC-5. The test is classed as cell-based. The settings on record: MRC5, 72 h, read-out: IC50 MRC-5. In outline: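 MRC-5 cells from ATCC, trypsinized, seeded at 6000 cells/well (6 × 10^4 cells/mL), grown 24 h, then exposed 72 h to test compound serially diluted in complete medium. Medium replaced with MTT in media (5 mg/mL) for 45 min; formazan dissolved in DMSO, OD at 570 nm. T/C versus untreated cells; IC50 interpolated from concentration-effect curves; ≥3 independent experiments, triplicates per concentration.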

For test [3], the system named is MCF-7 (human breast adenocarcinoma) cell line. Nature of the test: Colorimetric MTT cytotoxicity assay, MCF-7. The following applies: for IC50: Homo sapiens. The test is classed as cell-based.
In test [4] the test system is MRC-5 (human lung fibroblasts, non-cancerous). The settings on record: read-out: IC50 MRC-5; taken from the literature; cited from earlier work.

Read-outs that look alike come from different tables or passages of the source.

Consider `C=C(C)[C@H]1CC[C@@]2(C)CC[C@]3(C)C[C@H]4[C@@H](C)CC(=O)[C@H]4/C(C=O)=C\C[C@H]3[C@H]12` [compound 1, Variecolin], for which, in test [1] (IC50(MRC-5)/IC50(CT26)), the “SF CT26 (selectivity factor)” value worked out at 1.1. For the same compound, the IC50 was 1000 ± 300 nM in test [1] (Mus musculus, CT26, 72 h, read-out: IC50 CT26); 1100 ± 200 nM in test [2]; 1400 ± 300 nM in test [3] (MCF7, 72 h, read-out: IC50 MCF-7); 1000 to 8000 nM in test [3] (MCF7, read-out: IC50s in both cancer cell lines). In addition, in test [3] (IC50(MRC-5)/IC50(MCF-7)), the “SF MCF-7 (selectivity factor)” value is 0.8.

In the case of `CC(=O)O[C@H]1C(=O)[C@@]2(C)[C@H]([C@H](OC(=O)c3ccccc3)[C@]3(O)C[C@H](OC(=O)[C@H](O)[C@@H](NC(=O)c4ccccc4)c4ccccc4)C(C)=C1C3(C)C)[C@]1(OC(C)=O)CO[C@@H]1C[C@@H]2O` [Paclitaxel], in test [4], the IC50 is 2.61 nM.

Source of the values: PMC10793096 (Acta Pharmaceutica Sinica. B, 2023).
